pIC50: −log10 of the molar value.
Tests used:
[1] = Inhibition of bovine brain tubulin polymerization for 20 mins by turbidimetry; set-up: species or system Bos taurus
How it was run: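 Purified bovine brain tubulin (10 μM) preincubated with varying compound concentrations in glutamate buffer at 30 °C, cooled to 0 °C, GTP added, then warmed to 30 °C in a recording spectrophotometer.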

[2] = system: K562; test: Cell cycle arrest in human K-562 cells assessed as accumulation at G2/M phase at 68 nM after 24 hrs by flow cytometry; assay type: functional
[3] = system: K562; test: Cell cycle arrest in human K-562 cells assessed as accumulation at G0/G1 phase at 68 nM after 24 hrs by flow cytometry; assay type: functional
[4] = system: FM3A; test: Antiproliferative activity against mouse FM3A cells after 2 days; assay type: functional, cell-based; details: 48 h
[5] = system: K562; test: Cell cycle arrest in human K-562 cells assessed as accumulation at S phase at 68 nM after 24 hrs by flow cytometry; assay type: functional
[6] = species on record: Bos taurus; test: Displacement of [3H]colchicine from bovine brain tubulin at 1 uM
How it was run: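 Purified bovine brain tubulin (1 μM) was incubated with 5 μM [3H]colchicine and 1 μM test compound. The read-out is percent inhibition of radiolabelled colchicine binding.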

[7] = system: L1210; test: Antiproliferative activity against mouse L1210 cells after 2 days; assay type: functional, cell-based; details: L1210, 48 h
How it was run: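 Cells were seeded at 300,000–500,000 cells/mL and mixed 1:1 with compound dilutions. They were incubated at 37 °C for two days and counted with a Coulter counter. IC50 is the concentration that inhibits proliferation by 50%, given as mean ± SE from dose–response curves of at least three independent experiments.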

[8] = system: K562; test: Cell cycle arrest in human K-562 cells assessed as accumulation at sub G0/G1 phase at 68 nM after 24 hrs by flow cytometry; assay type: functional
[9] = system: K562; test: Cell cycle arrest in human K-562 cells assessed as accumulation at S phase at 400 nM after 24 hrs by flow cytometry; assay type: functional
[10] = system: K562; test: Cell cycle arrest in human K-562 cells assessed as accumulation at G2/M phase at 400 nM after 24 hrs by flow cytometry; assay type: functional
[11] = system: K562; test: Cytotoxicity against human K-562 after 24 hrs; assay type: functional, cell-based; details: K562, 24 h
[12] = system: K562; test: Cell cycle arrest in human K-562 cells assessed as accumulation at G0/G1 phase at 400 nM after 24 hrs by flow cytometry; assay type: functional
[13] = system: K562; test: Cell cycle arrest in human K-562 cells assessed as accumulation at sub G0/G1 phase at 400 nM after 24 hrs by flow cytometry; assay type: functional
[14] = system: K562; test: Cell cycle arrest in human K-562 cells assessed as accumulation at G2/M phase at 85 nM after 24 hrs by flow cytometry; assay type: functional
[15] = system: K562; test: Cell cycle arrest in human K-562 cells assessed as accumulation at sub G0/G1 phase at 85 nM after 24 hrs by flow cytometry; assay type: functional
[16] = system: K562; test: Cell cycle arrest in human K-562 cells assessed as accumulation at G0/G1 phase at 85 nM after 24 hrs by flow cytometry; assay type: functional
[17] = system: K562; test: Cell cycle arrest in human K-562 cells assessed as accumulation at S phase at 85 nM after 24 hrs by flow cytometry; assay type: functional
[18] = system: K562; test: Cell cycle arrest in human K-562 cells assessed as accumulation at G2/M phase at 212 nM after 24 hrs by flow cytometry; assay type: functional
How it was run: (§1)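 K562 cells exposed 24 h to compound, then washed once in ice-cold PBS. Resuspended at 1 × 10⁶ per mL in hypotonic propidium iodide 50 μg/mL with 0.1% sodium citrate and 0.03% (v/v) nonidet P-40, 30 min. Fluorescence read by flow cytometry as a single-parameter histogram. Sub-G0-G1, G0-G1, S and G2-M fractions compared with untreated control.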

[19] = system: K562; test: Cell cycle arrest in human K-562 cells assessed as accumulation at S phase at 212 nM after 24 hrs by flow cytometry; assay type: functional; how it was run: as §1
[20] = system: K562; test: Cell cycle arrest in human K-562 cells assessed as accumulation at G0/G1 phase at 212 nM after 24 hrs by flow cytometry; assay type: functional; how it was run: as §1
[21] = system: K562; test: Cell cycle arrest in human K-562 cells assessed as accumulation at sub G0/G1 phase at 212 nM after 24 hrs by flow cytometry; assay type: functional; how it was run: as §1
[22] = Antiproliferative activity against human Molt4/C8 cells after 3 days; details: MOLT-4, 72 h
[23] = system: K562; test: Cell cycle arrest in human K-562 cells assessed as accumulation at sub G0/G1 phase at 115 nM after 24 hrs by flow cytometry; assay type: functional; how it was run: as §1
[24] = system: K562; test: Cell cycle arrest in human K-562 cells assessed as accumulation at G2/M phase at 115 nM after 24 hrs by flow cytometry; assay type: functional; how it was run: as §1
[25] = system: K562; test: Cell cycle arrest in human K-562 cells assessed as accumulation at S phase at 115 nM after 24 hrs by flow cytometry; assay type: functional; how it was run: as §1
[26] = system: K562; test: Cell cycle arrest in human K-562 cells assessed as accumulation at G0/G1 phase at 115 nM after 24 hrs by flow cytometry; assay type: functional; how it was run: as §1
[27] = system: K562; test: Cell cycle arrest in human K-562 cells assessed as accumulation at G2/M phase at 120 nM after 24 hrs by flow cytometry; assay type: functional
[28] = system: K562; test: Cell cycle arrest in human K-562 cells assessed as accumulation at sub G0/G1 phase at 120 nM after 24 hrs by flow cytometry; assay type: functional
[29] = system: K562; test: Cell cycle arrest in human K-562 cells assessed as accumulation at S phase at 120 nM after 24 hrs by flow cytometry; assay type: functional
[30] = system: K562; test: Cell cycle arrest in human K-562 cells assessed as accumulation at G0/G1 phase at 120 nM after 24 hrs by flow cytometry; assay type: functional

COc1ccc2c(N)c(C(=O)c3cc(OC)c(OC)c(OC)c3)[nH]c2c1
pIC50 [1]: < 4.40

COc1ccc2c(N(C)C)c(C(=O)c3cc(OC)c(OC)c(OC)c3)oc2c1
Activity [2]: 30%
Activity [3]: 38%
pIC50 [4]: 7.23
Activity [5]: 32%
Activity [6]: 76%
pIC50 [7]: 7.19
Activity [8]: 13%
pIC50 [1]: 6.05

COc1ccc2oc(C(=O)c3cc(OC)c(OC)c(OC)c3)c(N(C)C)c2c1
pIC50 [4]: 5.92
pIC50 [7]: 5.85

COc1ccc2c(NC(=O)CCl)c(C(=O)c3cc(OC)c(OC)c(OC)c3)oc2c1
pIC50 [4]: 5.96
Activity [9]: 44%
Activity [10]: 33%
Activity [6]: 47%
pIC50 [11]: 6.40
pIC50 [7]: 5.96
Activity [12]: 23%
Activity [13]: 13%
pIC50 [1]: 5.70

COc1ccc2c(NC(C)=O)c(C(=O)c3cc(OC)c(OC)c(OC)c3)oc2c1
pIC50 [4]: 7.00
Activity [14]: 37%
Activity [6]: 51%
Activity [15]: 12%
pIC50 [11]: 7.07
Activity [16]: 27%
pIC50 [7]: 7.03
pIC50 [1]: 5.80
Activity [17]: 36%

COc1ccc2c(NC(=O)CBr)c(C(=O)c3cc(OC)c(OC)c(OC)c3)oc2c1
Activity [18]: 67%
Activity [19]: 27%
pIC50 [4]: 6.25
Activity [20]: 6%
pIC50 [7]: 6.32
Activity [21]: 15%
pIC50 [1]: 5.64

COc1cc(C(=O)c2oc3ccccc3c2N)cc(OC)c1OC
pIC50 [4]: < 5.00
pIC50 [7]: < 5.00

COc1cc(C(=O)c2oc3cccc(OC)c3c2N(C)C)cc(OC)c1OC
pIC50 [4]: < 5.00
pIC50 [22]: < 5.00
pIC50 [7]: < 5.00

COc1ccc2c(NC(=O)CI)c(C(=O)c3cc(OC)c(OC)c(OC)c3)oc2c1
Activity [23]: 33%
Activity [24]: 21%
pIC50 [4]: 6.59
Activity [25]: 56%
Activity [6]: 54%
Activity [26]: 23%
pIC50 [7]: 6.77
pIC50 [1]: 5.74

COc1cc(C(=O)c2oc3ccccc3c2N(C)C)cc(OC)c1OC
pIC50 [4]: 5.06
pIC50 [7]: < 5.00

COc1cc(C(=O)c2oc3c(OC)cccc3c2N)cc(OC)c1OC
pIC50 [4]: < 5.00
pIC50 [7]: < 5.00

COc1ccc2oc(C(=O)c3cc(OC)c(OC)c(OC)c3)c(N)c2c1
pIC50 [4]: < 5.00
pIC50 [7]: < 5.00

COc1cc(C(=O)c2oc3c(OC)cccc3c2N(C)C)cc(OC)c1OC
pIC50 [4]: 5.92
pIC50 [7]: 5.96

COc1ccc2c(N)c(C(=O)c3cc(OC)c(OC)c(OC)c3)sc2c1
pIC50 [4]: 7.34
Activity [6]: 60%
pIC50 [7]: 7.41
pIC50 [1]: 5.89

COc1ccc2c(N)c(C(=O)c3cc(OC)c(OC)c(OC)c3)oc2c1
Activity [27]: 44%
pIC50 [4]: 6.55
Activity [28]: 15%
Activity [6]: 73%
Activity [29]: 45%
pIC50 [11]: 6.92
pIC50 [7]: 6.37
Activity [30]: 11%
pIC50 [1]: 5.96

COc1cc(C(=O)c2oc3cccc(OC)c3c2N)cc(OC)c1OC
pIC50 [4]: 5.10
pIC50 [7]: 5.12

COc1ccc2c(N)c(C(=O)c3cc(OC)c(OC)c(OC)c3)n(C)c2c1
pIC50 [1]: 5.34

Source: ChEMBL document CHEMBL1144178, “Synthesis and biological evaluation of 2-(3',4',5'-trimethoxybenzoyl)-3-N,N-dimethylamino benzo[b]furan derivatives as inhibitors of tubulin polymerization” (Bioorg Med Chem, 2008)
